For 17 compounds, GFP response vs DMSO, GFP response relative to DMSO and GFP response, % of DMSO results are on record in PubChem BioAssay.

Assay [1] is described as follows: RPL19A-GFP modulators, yeast TOR pathway, confirmation, cell-based, S. cerevisiae, flow cytometry, cherry picks, mother/daughter gates (AID 2270;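 active = GFP response below 50% of the DMSO control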). The settings on record: S. cerevisiae RPL19A-GFP strain, 3 h, at 10 µM, stronger effect = lower value, 100 = same GFP as DMSO wells.
Assay [2] in a line: LAP4-GFP expression modulators in yeast, confirmation, cell-based, cherry picks, flow cytometry, mother/daughter gates (AID 2271;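 active = GFP response above 150% of the DMSO control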;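 note: ratio of sample to DMSO plate mean so 100% equals DMSO level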). The settings on record: S. cerevisiae LAP4-GFP strain, 3 h, at 10 µM, stronger effect = higher value, 100 means same as DMSO control. Summed up: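 Measured by: GFP by flow cytometry. Test system: GFP-fusion yeast strain. Input: yeast cells seeded at OD600 of 0.2. Timing: 30 °C, 3 h compound incubation, rotating. Buffer or medium: synthetic complete medium for yeast. Benchmarks: DMSO-only negative wells, rapamycin 400 ng/mL positive wells. Compound: 10 µM single dose.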

The nature of assay [3]: modulators of MEP2-GFP levels in yeast, confirmation, S. cerevisiae, flow cytometry GFP, cherry picks (AID 2272;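 active = GFP response above 150% of the DMSO control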;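 note: ratio of well signal to plate DMSO mean so 100% equals DMSO level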). The settings on record: S. cerevisiae MEP2-GFP strain, 3 h, at 10 µM, stronger effect = higher value.
Assay [4] in a line: AGP1-GFP expression modulators, hit retest, confirmation, cell-based, flow cytometry, S. cerevisiae, cherry picks (AID 2273).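 Note: median GFP channel fluorescence over the whole cell population gate.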 The settings on record: S. cerevisiae AGP1-GFP strain, 3 h, at 10 µM.
Assay [5] is described as follows: modulators of CIT2-GFP expression in yeast, confirmation, S. cerevisiae, GFP fusion, cherry picks, mother/daughter gates (AID 2274). Particulars: S. cerevisiae CIT2-GFP strain, flow cytometry, 3 h, at 10 µM, stronger effect = higher value.
The mark [6] stands for this setting: measured here: daughter cell gate.
[7] abbreviates: measured here: mother cell gate.
Setting [8] is: measured here: daughter cell gate response.
Setting [9] is: measured here: mother cell gate response.

SMILES strings stand for the structures. Calls of active or inactive are those of the source.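 Rule for the calls, unless noted: active = GFP response above 150% of the DMSO level; inconclusive = fewer than 70 events counted for a yeast strain; inactive = the rest.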

For the compound `CCOC(=O)C1(Cc2ccccc2Cl)CCN(C(=O)CCn2ccnc2C)CC1`, the GFP response vs DMSO in assay [1] is 96.6% (inactive); in assay [1] (setting [6]), 97.3%; in assay [1] (setting [7]) it was 97.2%; in assay [3], 99.5% (inactive). The GFP response relative to DMSO is 101% (inactive) in assay [2], 104% in assay [2] (setting [8]) and 99.5% in assay [2] (setting [9]). Also, the GFP response, % of DMSO was 100% (inactive) in assay [4], 97.8% (inactive) in assay [5], 98.3% in assay [5] (setting [6]) and 98% in assay [5] (setting [7]).

As to `COc1cccc2c1Oc1ncccc1N(C(=O)CCC(=O)NCc1ccccc1Cl)C2`, the GFP response vs DMSO in assay [1] is 95.6% (inactive); in assay [1] (setting [6]), 97.9%; in assay [1] (setting [7]), 95.8%; in assay [3] it was 99% (inactive). The values for the GFP response relative to DMSO in assay [2], in assay [2] (setting [8]) and in assay [2] (setting [9]) were 97% (inactive), 97.5% and 96.2%, respectively. Further, the GFP response, % of DMSO in assay [4] was 99.6% (inactive); in assay [5], 103% (inactive); in assay [5] (setting [6]) it was 103%; in assay [5] (setting [7]) it was 103%.

`CCn1c(=O)c(C(=O)NC(C)C)c(O)c2ccccc21`: the GFP response vs DMSO is 101% (inactive) in assay [1], 98.7% in assay [1] (setting [6]), 101% in assay [1] (setting [7]) and 100% (inactive) in assay [3]. Also, the results for the GFP response relative to DMSO in assay [2], in assay [2] (setting [8]) and in assay [2] (setting [9]) were 101% (inactive), 100% and 101%, respectively. Moreover, the GFP response, % of DMSO in assay [4] was 97.8% (inactive); in assay [5], 103% (inactive); in assay [5] (setting [6]) it was 99.7%; in assay [5] (setting [7]), 103%.

Turning to `COc1ccc(-c2noc(CCC(=O)Nc3cccc(C)c3)n2)cc1`, the GFP response vs DMSO is 96.6% (inactive) in assay [1], 96.7% in assay [1] (setting [6]), 96.2% in assay [1] (setting [7]) and 102% (inactive) in assay [3]. The GFP response relative to DMSO in assay [2] is 109% (inactive); in assay [2] (setting [8]) it was 105%; in assay [2] (setting [9]), 108%. Further, the GFP response, % of DMSO is 96.9% (inactive) in assay [4], 97.8% (inactive) in assay [5], 98.3% in assay [5] (setting [6]) and 94.5% in assay [5] (setting [7]).

Regarding `CSC(SC)=C(C#N)C(=O)c1ccccc1`, the GFP response vs DMSO in assay [1] was 102% (inactive); in assay [1] (setting [6]), 98.6%; in assay [1] (setting [7]), 99.8%; in assay [3] it was 103% (inactive). Further, the GFP response relative to DMSO was 128% (inactive) in assay [2], 117% in assay [2] (setting [8]) and 129% in assay [2] (setting [9]). The GFP response, % of DMSO is 96.3% (inactive) in assay [4], 93% (inactive) in assay [5], 92% in assay [5] (setting [6]) and 93.2% in assay [5] (setting [7]).

Consider `Cc1ccc(N2CCN(C(=O)c3ccccc3)CC2)c(C)c1`, for which the GFP response vs DMSO in assay [1] was 99% (inactive); in assay [1] (setting [6]), 99.4%; in assay [1] (setting [7]) it was 99.5%; in assay [3] it was 98.3% (inactive). In addition, the GFP response relative to DMSO is 95.4% (inactive) in assay [2], 94.4% in assay [2] (setting [8]) and 94% in assay [2] (setting [9]). Further, the GFP response, % of DMSO is 94.3% (inactive) in assay [4], 107% (inactive) in assay [5], 106% in assay [5] (setting [6]) and 106% in assay [5] (setting [7]).

Consider `O=C1C2C3C=CC(CNS(=O)(=O)c4ccccc4[N+](=O)[O-])(O3)C2C(=O)N1c1ccccc1` (configuration not stated), for which the GFP response vs DMSO is 97.6% (inactive) in assay [1], 97.3% in assay [1] (setting [6]), 97.3% in assay [1] (setting [7]) and 101% (inactive) in assay [3]. The GFP response relative to DMSO is 98.6% (inactive) in assay [2], 99.7% in assay [2] (setting [8]) and 98.2% in assay [2] (setting [9]). Further, the GFP response, % of DMSO is 101% (inactive) in assay [4], 107% (inactive) in assay [5], 106% in assay [5] (setting [6]) and 107% in assay [5] (setting [7]).

In the case of `CCCc1[nH]nc2c1C(c1ccccc1OCC)C(C#N)=C(N)O2` (configuration not stated), the GFP response vs DMSO was 98.4% (inactive) in assay [1], 99.5% in assay [1] (setting [6]), 98% in assay [1] (setting [7]) and 100% (inactive) in assay [3]. Moreover, the GFP response relative to DMSO is 99.8% (inactive) in assay [2], 98.7% in assay [2] (setting [8]) and 101% in assay [2] (setting [9]). Further, the GFP response, % of DMSO in assay [4] is 102% (inactive); in assay [5], 99.1% (inactive); in assay [5] (setting [6]) it was 96.5%; in assay [5] (setting [7]) it was 98.7%.

On to `COc1ccccc1N1C(=O)CC(Sc2nccc(C)n2)C1=O` (configuration not stated), for which the GFP response vs DMSO was 101% (inactive) in assay [1], 98.6% in assay [1] (setting [6]), 102% in assay [1] (setting [7]) and 99% (inactive) in assay [3]. The GFP response relative to DMSO in assay [2] was 95.7% (inactive); in assay [2] (setting [8]), 95.9%; in assay [2] (setting [9]), 95.2%. The GFP response, % of DMSO was 99.6% (inactive) in assay [4], 98.8% (inactive) in assay [5], 93.8% in assay [5] (setting [6]) and 99.3% in assay [5] (setting [7]).

With `CCOc1cc(N2CCOCC2)c(OCC)cc1NC(=O)C(NC(=O)c1ccco1)C(C)C` (configuration not stated), the GFP response vs DMSO is 102% (inactive) in assay [1], 101% in assay [1] (setting [6]), 102% in assay [1] (setting [7]) and 107% (inactive) in assay [3]. Also, the GFP response relative to DMSO in assay [2] is 91.4% (inactive); in assay [2] (setting [8]), 95.6%; in assay [2] (setting [9]), 93.1%. The GFP response, % of DMSO in assay [4] was 99.6% (inactive); in assay [5] it was 108% (inactive); in assay [5] (setting [6]), 108%; in assay [5] (setting [7]) it was 108%.

For `COc1ccccc1C(=O)N1CCN(c2cccc(C(F)(F)F)c2)CC1`, the GFP response vs DMSO in assay [1] is 96.2% (inactive); in assay [1] (setting [6]) it was 97.3%; in assay [1] (setting [7]), 97.4%; in assay [3], 99.5% (inactive). Besides, the GFP response relative to DMSO in assay [2] was 95.3% (inactive); in assay [2] (setting [8]) it was 96.5%; in assay [2] (setting [9]), 94.6%. Besides, the GFP response, % of DMSO in assay [4] is 98.9% (inactive); in assay [5], 99.3% (inactive); in assay [5] (setting [6]), 100%; in assay [5] (setting [7]) it was 100%.

Turning to `CCNC(=O)c1ccccc1-c1nc(-c2ccccc2Cl)no1`, the GFP response vs DMSO in assay [1] was 95.6% (inactive); in assay [1] (setting [6]), 94.7%; in assay [1] (setting [7]), 95%; in assay [3], 103% (inactive). For the same compound, the results for the GFP response relative to DMSO in assay [2], in assay [2] (setting [8]) and in assay [2] (setting [9]) were 104% (inactive), 97.5% and 104%, respectively. Besides, the GFP response, % of DMSO was 98.6% (inactive) in assay [4], 98.6% (inactive) in assay [5], 99.3% in assay [5] (setting [6]) and 97.1% in assay [5] (setting [7]).

In the case of `Cc1ccc(-n2nnnc2C(Cl)(Cl)c2nnnn2-c2ccc(C)cc2)cc1`, the GFP response vs DMSO in assay [1] is 99.7% (inactive); in assay [1] (setting [6]), 98.8%; in assay [1] (setting [7]), 98.6%; in assay [3], 112% (inactive). Also, the values for the GFP response relative to DMSO in assay [2], in assay [2] (setting [8]) and in assay [2] (setting [9]) were 136% (inactive), 120% and 139%, respectively. Also, the GFP response, % of DMSO is 100% (inactive) in assay [4], 105% (inactive) in assay [5], 106% in assay [5] (setting [6]) and 100% in assay [5] (setting [7]).

As to `CN(C)CCCNc1cc(C(C)(C)C)nc2c(-c3ccc(Cl)cc3)cnn12`, the GFP response vs DMSO was 93.6% (inactive) in assay [1], 89% in assay [1] (setting [6]), 94.2% in assay [1] (setting [7]) and 114% (inactive) in assay [3]. Besides, the figures for the GFP response relative to DMSO in assay [2], in assay [2] (setting [8]) and in assay [2] (setting [9]) were 116% (inactive), 107% and 118%, respectively. The GFP response, % of DMSO in assay [4] is 107% (inactive); in assay [5], 93.1% (inactive); in assay [5] (setting [6]) it was 94%; in assay [5] (setting [7]), 92.6%.

Turning to `COc1ccc(NC(=S)N2CCC(c3ccccc3)C2)cc1` (configuration not stated), the GFP response vs DMSO in assay [1] was 103% (inactive); in assay [1] (setting [6]) it was 98.8%; in assay [1] (setting [7]) it was 98%; in assay [3], 101% (inactive). Moreover, the figures for the GFP response relative to DMSO in assay [2], in assay [2] (setting [8]) and in assay [2] (setting [9]) were 97% (inactive), 95.9% and 97.3%, respectively. Also, the GFP response, % of DMSO in assay [4] is 98.6% (inactive); in assay [5], 97.3% (inactive); in assay [5] (setting [6]), 93.8%; in assay [5] (setting [7]), 94.4%.

In the case of `Cc1ccc(-c2nnn(CC(=O)N(CC(=O)NC3CCCC3)c3ccc(F)cc3)n2)o1`, the GFP response vs DMSO in assay [1] was 97.4% (inactive); in assay [1] (setting [6]), 98.4%; in assay [1] (setting [7]), 96.8%; in assay [3], 99% (inactive). In addition, the GFP response relative to DMSO in assay [2] was 97% (inactive); in assay [2] (setting [8]), 95.9%; in assay [2] (setting [9]), 96.2%. In addition, the GFP response, % of DMSO was 104% (inactive) in assay [4], 100% (inactive) in assay [5], 103% in assay [5] (setting [6]) and 99.3% in assay [5] (setting [7]).

As to `CCOC(=O)Cc1csc(NC(=O)c2sc3nc4ccc(CC)cc4cc3c2N)n1`, the GFP response vs DMSO in assay [1] is 98.9% (inactive); in assay [1] (setting [6]) it was 99.5%; in assay [1] (setting [7]), 99.4%; in assay [3], 108% (inactive). The GFP response relative to DMSO in assay [2] was 95.3% (inactive); in assay [2] (setting [8]), 94.4%; in assay [2] (setting [9]) it was 97.4%. Besides, the GFP response, % of DMSO in assay [4] is 107% (inactive); in assay [5] it was 98.6% (inactive); in assay [5] (setting [6]), 99.3%; in assay [5] (setting [7]) it was 99.3%.
